# Measured values: PubChem BioAssay AID624466 (The Scripps Research Institute Molecular Screening Center, 2012)
# Values joined by “and” are separate entries in the source; they are usually repeats but may differ in a detail not shown here. Equal entries are not always repeated. Out of some 360,000 compounds screened, about 5,400 (1.5%) were called active. The sample as a whole holds a higher share of actives than the screen did. Unmarked numbers belong to inactive results.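 Rule for the calls: active = inhibition above a per-plate cutoff, the mean inhibition of test compounds on that plate plus 3 SD (cut at about 49% in these data); inactive = the rest.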
# Biological target: Trace amine-associated receptor 1 (Homo sapiens) (UniProt Q96RJ0)
# Assay: human TAAR1 antagonists, primary screen, Fluo-8 calcium fluorescence, CHO RD-HGA16 cells (AID 624466);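 note: 0% = DMSO plus EC80 beta-PEA response and 100% = DMSO alone without agonist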
# Settings: CHO RD-HGA16 TAAR1, Fluo-8 calcium fluorescence, antagonist; at 3 µM; stronger effect = higher value
# Outline: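 Material: RD-HGA16 CHO cells with stable hTAAR1 and Gα16; Dosing: single nominal final test compound concentration of 3 µM; Schedule: seeding 17-24 h prior, 75-min 37 °C, 30-min RT dye loading; Detection: kinetic Fluo-8 calcium fluorescence measurement; Measure: % inhibition from peak post-agonist over basal fluorescence ratio; Benchmarks: vehicle and agonist controls.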
# Chain of Trace amine-associated receptor 1 (Homo sapiens) (Q96RJ0 whole entry, looked up): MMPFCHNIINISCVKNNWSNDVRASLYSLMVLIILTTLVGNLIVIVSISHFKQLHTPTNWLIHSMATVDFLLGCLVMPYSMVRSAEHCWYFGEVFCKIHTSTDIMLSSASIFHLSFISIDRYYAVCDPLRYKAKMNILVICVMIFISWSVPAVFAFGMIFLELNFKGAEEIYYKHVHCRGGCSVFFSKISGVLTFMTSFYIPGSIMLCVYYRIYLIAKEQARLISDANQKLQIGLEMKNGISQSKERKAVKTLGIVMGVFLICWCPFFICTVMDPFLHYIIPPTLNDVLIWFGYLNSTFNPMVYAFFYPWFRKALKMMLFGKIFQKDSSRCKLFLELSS
row,SMILES,inhibition
1,COc1ccc(CN2CCN(c3ccccc3F)CC2)c(OC)c1,-21.7%
2,CC[N+]1(C)CCCC(OC(=O)C(O)(c2ccccc2)c2ccccc2)C1 (stereo not given),-0.72%
3,CC(C)c1ccc(O)c(CN2CCN(c3ccccc3)CC2)c1,-1.33%
4,CCCCC(=O)N/N=C/c1c(O)n(CC)c(=S)n(CC)c1=O,63.8% (active)
5,COC(=O)C1=C(c2ccc(-c3ccccc3)c(F)c2)C[C@@H]2CC[C@H]1N2C(=O)NCc1ccc(F)cc1,-7.93%
6,OC(CNC1CCCCC1)c1ccccc1 (stereo not given),-11.8%
7,O=c1[nH]c2ccccc2n1C1CCN(C(c2ccnc3ccccc23)c2nnnn2Cc2ccccc2)CC1 (stereo not given),54.6% (active)
8,CCN(CC)C(=O)[C@@H]1C=C2c3cccc4[nH]c(Br)c(c34)C[C@H]2N(C)C1,-12.3%
9,CCCCCn1c(=O)c(C(=O)NCc2ccccn2)c(O)c2ccccc21,9.96%
10,COC(=O)C1=C(c2ccccc2OCc2ccccc2)C[C@@H]2CC[C@H]1N2C(=O)NCc1ccc(OC)cc1,56.6% (active)
11,O=c1[nH]c2ccccc2n1C1CCN(C(c2ccccc2)c2nnnn2Cc2ccccc2)CC1 (stereo not given),52.2% (active)
12,CC(=O)Nc1ccc(C(=O)C(Cc2ccccc2)N(C)C)cc1 (stereo not given),-13.4%
13,O=C1C2(Cl)C3(Cl)C4(Cl)C(Cl)(Cl)C5(Cl)C3(Cl)C1(Cl)C5(Cl)C24Cl (stereo not given),64.1% (active)
14,COC(=O)C1=C(c2ccc(OCc3ccccc3)cc2)C[C@@H]2CC[C@H]1N2C(=O)NCc1ccc(Cl)cc1,-21.6%
15,Oc1ccc2c3c1OC1[C@H](O)CC[C@@]4(O)[C@@H](C2)N(CC2CC2)CC[C@]314 (stereo not given in full),-34.9% and -15.5%
16,COc1ccc(-n2nnnc2C(c2cccc3ccccc23)N2CCC(n3c(=O)[nH]c4ccccc43)CC2)cc1 (stereo not given),40.3%
17,O=C1NCN(c2ccccc2)C12CCN(C(c1cccs1)c1nnnn1C1CCCCC1)CC2 (stereo not given),8.02%
18,Cc1cc(N2CCNC[C@@H]2C)ccc1N1CC[C@H](O)C1,-25.4%
19,COc1ccccc1-n1c(O)c(C=NC2CC2)c(=O)[nH]c1=O,5.89%
20,CC(Cc1ccccc1)NC=O (stereo not given),74.1% (active)

row,SMILES,inhibition
1,COc1cc(C(c2c(O)c3ccccc3oc2=O)c2c(C)n(C)n(-c3ccccc3)c2=O)ccc1O (stereo not given),3.68%
2,COC(=O)C1=C(c2ccc(F)cc2OCc2ccccc2)C[C@@H]2CC[C@H]1N2C(=O)NCc1ccc(C(C)(C)C)cc1,12.1%
3,O=S(=O)(c1ccccc1)N1CCC2CCNC2C1 (stereo not given),-13.7%
4,COC(=O)C1=C(c2ccc(F)cc2OCc2ccccc2)C[C@@H]2CC[C@H]1N2C(=O)NCc1ccc(Cl)cc1,52.3% (active)
5,CCC(C)NC1(c2ccccc2)CCCCC1 (stereo not given),-0.42%
6,Cc1cccc(NC(=O)OC2CN3CCC2CC3)c1 (stereo not given),-7.58%
7,CCOC(=O)C1SC2(C(F)(F)C(F)F)CC1(O)c1c(c(OC)c3occc3c1OC)O2 (stereo not given),65.5% (active)
8,Cc1cc(-c2ccc(N)c(C)c2)ccc1N,6.17%
9,Brc1ccc2c(c1)CNCc1cnnn1-2,-22.5%
10,O=C1NC(=O)C(C/C=C/c2ccccc2)C(=O)N1,9.88%
11,CCN(CC)C(=O)Oc1ccc(NC(=O)N2CCOCC2)cc1,-5.87%
12,CC12CCC3C(CCC4CC(=O)CCC43C)C1CC(=NO)C2=O (stereo not given),-3.38%
13,CCCCCCN=C(CC)c1c(O)n(CCCC)c(=O)[nH]c1=O,4.8%
14,c1ccc(CCNC2CCCCCC2)cc1,85.7% (active)
15,CS(=O)(=O)N1CCC2CCNC2C1 (stereo not given),-17.4%
16,COC(=O)C1=C(c2ccc(OCc3ccccc3)cc2)C[C@@H]2CC[C@H]1N2C(=O)NCc1cccc(F)c1,-9.38%
17,CN(C)/C=C(\C=[N+](C)C)c1[nH]ncc1[N+](=O)[O-],-2.16%
18,Cc1ccc(Cn2nnnc2CN2CCC(n3nnc4ccccc43)CC2)cc1,-2.23%
19,COC(=O)C1=C(c2ccc(Cl)c(C(F)(F)F)c2)C[C@@H]2CC[C@H]1N2C(=O)NC1CC1,36.7%
20,CC(Cc1ccccc1)NCCC(c1ccccc1)c1ccccc1 (stereo not given),45.6%

row,SMILES,inhibition
1,COC(=O)N1C(c2ccccc2)C1c1ccccc1 (stereo not given),2.76%
2,CC(=O)c1c(O)n(C2CCCCCC2)c(=O)[nH]c1=O,-7.9%
3,CCCCC(=O)N/N=C/c1c(O)n(CCC2=CCCCC2)c(=O)[nH]c1=O,-20.4%
4,CCC(=NCCc1ccccc1)c1c(O)n(C2CCCCC2)c(=O)[nH]c1=O,60.3% (active)
5,CSc1nc2ccc(C)cc2c(=O)n1-c1cccnc1,-37.6%
6,COC(=O)C1=C(c2ccc(F)cc2OCc2ccccc2)C[C@@H]2CC[C@H]1N2C(=O)NCc1ccc2[nH]ccc2c1,29.6%
7,O=c1[nH]c(=O)n(CCc2ccc(F)cc2)c(O)c1/C=N/N1CCCCC1,-33.7%
8,CC(C)(C)c1ccc(OC(=O)N2CCCCC2)cc1,21.5%
9,COc1cc(OC)cc(C(=O)NCCN2CCC3(CC2)C(=O)NCN3c2ccccc2)c1,-2.28%
10,c1ccc(CCN2CCC3(CC2)OCCO3)cc1,-16.1%
11,Clc1ccc([C@@H]2CC3CCC2N3)cn1 (stereo not given in full),-10.7%
12,CN1CCC(OC(=O)c2cccc(F)c2)CC1,-5.85%
13,c1cc2c(cc1CCNC1CCCCCC1)OCO2,-6.33%
14,COc1ccc2c(c1)[C@@]13CCCCC1[C@@H](C2)NCC3 (stereo not given in full),2.15%
15,CSCCC(c1nnnn1C(C)(C)C)N1CCC(n2c(=O)[nH]c3ccccc32)CC1 (stereo not given),52.1% (active)
16,COC1=CC=C2[C@H]3Cc4ccc(OC)c5c4[C@@]2(CCN3C)C1O5 (stereo not given in full),-0.15%
17,COC(=O)C1=C(c2ccc(F)cc2OCc2ccccc2)C[C@@H]2CC[C@H]1N2C(=O)NCc1ccc(OC)c(OC)c1,60.1% (active)
18,Cn1c(O)c(C=NCCCC(=O)O)c(=O)n(C)c1=O,-5.57%
19,O=c1[nH]c(=O)n(-c2ccccc2)c(O)c1C=NC12CN3CN(CN(C3)C1)C2,3.93%
20,COC(=O)C1=C(c2cccc(OCc3ccccc3)c2)C[C@@H]2CC[C@H]1N2C(=O)NCc1ccc(Br)cc1,-0.83%
